Data on 56 compounds can be found in ChEMBL document CHEMBL3745658, “An Orally Bioavailable, Indole-3-glyoxylamide Based Series of Tubulin Polymerization Inhibitors Showing Tumor Growth Inhibition in a Mouse Xenograft Model of Head and Neck Cancer” (J Med Chem, 2015).

In brackets after ≈: the same amount, converted by molar mass. Activity calls are given as the source filed them. The calls are words filed in the database; no cut-off is given here. A value given as a limit tells only on which side of the number the result lay.

In one data set the test system is FaDu. The data set can be described thus: Cytotoxicity against human FADU cells assessed as reduction in cell viability after 72 hrs by MTT assay. The class given is functional. Conditions: read-out: LC50 (the source's name). On the technique in general: Tetrazolium dyes change colour on reduction, which living cells bring about.
The nature of data set [1]: Solubility in 2% DMSO containing 50 mM potassium phosphate buffer solution at pH 7.4 by dynamic light scattering method. The conditions noted are these: 50 mM potassium phosphate buffer with 2% DMSO.
The test system of the next data set is MES-SA/Dx5. Briefly: Cytotoxicity against multidrug resistant human MES-SA/Dx5 cells assessed as reduction in cell viability after 72 hrs by MTT assay. Type of data set: functional, cell-based. The gist of the method:
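Cells plated at an appropriate density and left 24 h to attach, then dosed in triplicate with compound diluted from 10 mM DMSO stocks into full growth medium (added at 2× final concentration). After 72 h, cells PBS-washed and given MTT (0.5 mg/mL in PBS) for 45−60 min. Formazan dissolved in 0.1 M HCl/2-propanol, A570 read (650 nm reference). Viability normalised to DMSO control; LC50 by nonlinear regression.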

In data set [2] the target is T1, Tubulin (Sus scrofa) (UniProt P02554+P02550). Briefly: Displacement of [3H]-vinblastine from biotinylated porcine tubulin after 15 mins by competitive binding assay. The class given is protein assay. The gist of the method:
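Biotinylated porcine tubulin, 0.2 μM [3H]-vinblastine, SPA beads and test compound combined together in G-PEM with 1 mM GTP, 3% DMSO, duplicate wells, 15 min at rt before counting. Nonspecific binding taken with 1000-fold unlabeled excess. IC50 from seven-point semilog curves, four-parameter fit.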
In general terms: Displacement assays read how much labelled ligand stays bound in the presence of the test substance.

In data set [3] the target is T1, Tubulin (Sus scrofa). Briefly: Displacement of [3H]-paclitaxel from biotinylated porcine tubulin after 25 mins by competitive binding assay. Type of data set: protein assay. The gist of the method: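 Biotinylated porcine tubulin precoupled to SPA beads for 30 min at 4 °C, then 0.05 μM [3H]-paclitaxel and test compound added in G-PEM with 1 mM GTP, 3% DMSO, duplicate wells, 25 min at rt. Nonspecific binding taken with 1000-fold unlabeled excess. IC50 from seven-point semilog curves, four-parameter fit.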

A short description of data set [4]: Solubility in 2% DMSO containing 50 mM potassium phosphate buffer solution pH 7.4 at 10 uM by dynamic light scattering method. Conditions: pH 7.4, 10 µM.
Data set [5] is described as follows: Metabolic stability in CD-1 mouse liver microsomes assessed as half life at 1 uM preincubated for 5 mins before addition of NADPH by LC-MS/MS method. The class given is ADME.

As for `CC(C)n1cc(C(=O)C(=O)Nc2ccncc2)c2ccccc21`, the CC50 with FaDu was above 10000 nM.

With `COc1ccc(NC(=O)C(=O)c2cn(C(C)C)c3ccccc23)cc1`, the CC50 in the data set with FaDu came out at 181 nM.

Consider `COCCn1cc(C(=O)C(=O)Nc2ccc(OC(C)(C)C)nc2)c2ccccc21`, for which the CC50 in the data set on FaDu was 858 nM.

As to `COc1nc(NC(=O)C(=O)c2cn(C(C)C)c3ccccc23)ns1`, the CC50 with FaDu is above 10000 nM.

For the compound `COc1ccc(NC(=O)C(=O)c2cn(C(C)C)c3cc(Cl)ccc23)cn1`, in the data set with FaDu, the CC50 worked out at 1770 nM.

With `CCC(C)n1cc(C(=O)C(=O)Nc2ccc(OC)nc2)c2ccccc21` (stereo not given), the CC50 in the data set with FaDu was determined as 68 nM.

For `COCCc1cc(C(=O)C(=O)Nc2ccc(OC(F)(F)F)cc2)c2ccccn12`, in the data set with FaDu, the CC50 is 758 nM.

Consider `COCCn1cc(C(=O)C(=O)Nc2ccncc2)c2ccccc21`, for which the CC50 with FaDu is above 10000 nM.

Regarding `CCc1cc(C(=O)C(=O)Nc2ccc(OC)nc2)c2ccccn12`, the CC50 in the data set on FaDu worked out at 110 nM.

Take `COc1ccc(NC(=O)C(=O)c2cn(C(C)C)c3ccc(Cl)cc23)cn1`: the CC50 with FaDu was above 10000 nM.

Usually kinetic solubility stands for the concentration staying in solution when a stock, usually in DMSO, is diluted into the medium. `COc1ccc(NC(=O)C(=O)c2cn(C(C)(C)COCC(=O)O)c3ccccc23)cn1` had a kinetic solubility in data set [1] above 200 µM. Moreover, the CC50 in the data set on FaDu was above 10000 nM.

In the case of `COc1ccc(NC(=O)C(=O)c2cn(C(C)C)c3c(OC)cccc23)cn1`, the CC50 in the data set with FaDu was above 10000 nM.

For `COc1ccc(NC(=O)C(=O)c2cn(C(C)C)c3cccnc23)cn1`, the CC50 in the data set on FaDu was above 10000 nM.

Consider `CC(=O)O[C@H]1C(=O)[C@@]2(C)[C@H]([C@H](OC(=O)c3ccccc3)[C@]3(O)C[C@H](OC(=O)[C@H](O)[C@@H](NC(=O)c4ccccc4)c4ccccc4)C(C)=C1C3(C)C)[C@]1(OC(C)=O)CO[C@@H]1C[C@@H]2O`, for which the result with MES-SA/Dx5 was inactive.

Consider `COc1ccc(NC(=O)C(=O)c2cn(C3CCCC3)c3ccccc23)cn1`, for which the CC50 with FaDu is 370 nM.

Consider `CC(C)n1cc(C(=O)C(=O)Nc2cccnc2)c2ccccc21`, for which the CC50 with FaDu is above 10000 nM.

As for `COc1ccc(NC(=O)C(=O)c2cn(C(C)C)c3cnccc23)cn1`, the CC50 with FaDu is above 10000 nM.

For the compound `COc1cc(NC(=O)C(=O)c2cn(C(C)C)c3ccccc23)ccn1`, the CC50 in the data set on FaDu was 1750 nM.

As for `COc1ccc(NC(=O)C(=O)c2cn(C(C)C)c3ncccc23)cn1`, the result on Tubulin (Sus scrofa) [2] and on Tubulin (Sus scrofa) [3] was inactive. The CC50 in the data set on FaDu is 126 nM.

With `CCn1cc(C(=O)C(=O)Nc2ccnc(OC)c2)c2ccccc21`, the CC50 with FaDu is 4180 nM.

Turning to `CCn1cc(C(=O)C(=O)Nc2ccc(OC)nc2)c2ccccc21`, the outcome at Tubulin (Sus scrofa) [2] was Active. Further, the outcome on Tubulin (Sus scrofa) [3] was inactive. The solubility result in data set [4] is “soluble”. In addition, the solubility (kinetic) in data set [1] worked out at 10 µM (≈ 3.23 µg/mL). For the same compound, the CC50 with FaDu is 219 nM.

For the compound `COc1ccc(NC(=O)C(=O)c2cn(CC(C)C)c3ccccc23)cn1`, the CC50 in the data set on FaDu is 317 nM.

As to `COc1cc2c(c(OC)c1OC)-c1ccc(OC)c(=O)cc1[C@@H](NC(C)=O)CC2`, in the data set on MES-SA/Dx5, the result was inactive.

For `COCCn1cc(C(=O)C(=O)Nc2ccc(OC)nc2)c2cc(OC)ccc21`, the CC50 in the data set on FaDu was above 10000 nM.

On to `COCCn1cc(C(=O)C(=O)Nc2ccc(OCC(=O)O)nc2)c2ccccc21`, for which the kinetic solubility in data set [1] was above 200 µM. The CC50 in the data set on FaDu was above 10000 nM.

Usually half-life stands for how long it takes for the measured level to halve. As for `COc1ccc(NC(=O)C(=O)c2cc(C(C)C)n3ccccc23)cn1`, the half-life at 1 µM in data set [5] is below 5 min. For the same compound, the outcome at Tubulin (Sus scrofa) [2] and on Tubulin (Sus scrofa) [3] was inactive. The solubility result in data set [4] was “soluble”. Moreover, the kinetic solubility in data set [1] was found to be 10 µM (≈ 3.37 µg/mL). Also, the CC50 in the data set with FaDu was 160 nM.

Regarding `COCCc1cc(C(=O)C(=O)Nc2ccc(OC)nc2)c2ccccn12`, the half-life at 1 µM in data set [5] is 6 min. The CC50 in the data set on FaDu amounted to 36 nM.

As for `COc1ccc(NC(=O)C(=O)c2cn(C(C)C)c3ccccc23)cc1OC`, the CC50 with FaDu is above 10000 nM.

Turning to `COc1ccc(NC(=O)C(=O)c2cn(C(C)C)c3ccccc23)nn1`, the CC50 with FaDu is 2270 nM.

In the case of `COc1ccc(NC(=O)C(=O)c2cn(CC3CCO3)c3ccccc23)cn1` (stereo not given), in the data set on FaDu, the CC50 is 686 nM.

Consider `COCCn1cc(C(=O)C(=O)Nc2ccc(OC)nc2)c2cc(Cl)ccc21`, for which, in the data set on FaDu, the CC50 is above 10000 nM.

Consider `CCCCn1cc(C(=O)C(=O)Nc2ccc(OC)nc2)c2ccccc21`, for which the CC50 in the data set on FaDu was found to be 18 nM.

`COc1ccc(NC(=O)C(=O)c2cn(C(C)C)c3ccncc23)cn1`: in the data set with FaDu, the CC50 was above 10000 nM.

As to `COc1nsc(NC(=O)C(=O)c2cn(C(C)C)c3ccccc23)n1`, the CC50 with FaDu came to 10400 nM.

Consider `CCOc1ccc(NC(=O)C(=O)c2cn(C(C)C)c3ccccc23)cn1`, for which the CC50 with FaDu is 175 nM.

On to `COCCn1cc(C(=O)C(=O)Nc2ccnc(OC)c2)c2ccccc21`, for which the CC50 in the data set with FaDu stood at 235 nM.

Turning to `COCCn1cc(C(=O)C(=O)Nc2ccc(OC(F)(F)F)cc2)c2ccccc21`, the result on Tubulin (Sus scrofa) [2] was Active. At Tubulin (Sus scrofa) [3], the outcome was inactive. In the data set with FaDu, the CC50 worked out at 487 nM.

For the compound `COc1ccc(NC(=O)C(=O)c2cn(C(C)C)c3c(Cl)cccc23)cn1`, the CC50 in the data set with FaDu came out at 10200 nM.

With `COc1ccc(NC(=O)C(=O)c2cn(C(C)C)c3ccc(Cl)cc23)cc1`, in the data set with FaDu, the CC50 was above 10000 nM.

With `COCCn1cc(C(=O)C(=O)Nc2ccc(C(F)(F)F)nc2)c2ccccc21`, the CC50 with FaDu is above 10000 nM.

On to `COc1ccc(NC(=O)C(=O)c2cn(CC(C)(C)OC)c3ccccc23)cn1`, for which, in the data set with FaDu, the CC50 is above 10000 nM.

As to `CC(C)Oc1ccc(NC(=O)C(=O)c2cn(C(C)C)c3ccccc23)cn1`, the half-life at 1 µM in data set [5] came to 66 min. For the same compound, in the data set with FaDu, the CC50 stood at 408 nM.

As for `CC(C)n1cc(C(=O)C(=O)Nc2ccc(OC(F)(F)F)cc2)c2ccccc21`, the CC50 in the data set with FaDu came out at 8930 nM.

In the case of `CCn1cc(C(=O)C(=O)Nc2ccncc2)c2ccccc21`, the CC50 in the data set with FaDu was above 10000 nM.

Turning to `COCCn1cc(C(=O)C(=O)Nc2ccc(OC)cc2)c2ccccc21`, the CC50 in the data set with FaDu is 59 nM.

As to `CC(C)n1cc(C(=O)C(=O)Nc2ccc(C(F)(F)F)nc2)c2ccccc21`, the CC50 with FaDu was above 10000 nM.

As for `CC[C@]1(O)C[C@@H]2CN(CCc3c([nH]c4ccccc34)[C@@](C(=O)OC)(c3cc4c(cc3OC)N(C)[C@H]3[C@@](O)(C(=O)OC)[C@H](OC(C)=O)[C@]5(CC)C=CCN6CC[C@]43[C@@H]65)C2)C1`, the result in the data set with MES-SA/Dx5 was inactive.

As to `COc1ccc(NC(=O)C(=O)c2cn(C(C)C)c3cccc(Cl)c23)cn1`, in the data set with FaDu, the CC50 is 2130 nM.

For the compound `COc1ccc(NC(=O)C(=O)c2cn(CCC(=O)O)c3ccccc23)cn1`, the solubility (kinetic) in data set [1] was above 200 µM. Also, the CC50 with FaDu was above 10000 nM.

Consider `COc1ccc(NC(=O)C(=O)c2cn(C(C)C)c3cccc(OC)c23)cn1`, for which the CC50 in the data set on FaDu amounted to 7780 nM.

Consider `COC(=O)CCn1cc(C(=O)C(=O)Nc2ccc(OC)nc2)c2ccccc21`, for which, in the data set on FaDu, the CC50 was 168 nM.

As for `COCCn1cc(C(=O)C(=O)Nc2cnc(OC)nc2)c2ccccc21`, the CC50 in the data set with FaDu was determined as 55 nM.

As for `CCOC(=O)COc1ccc(NC(=O)C(=O)c2cn(CCOC)c3ccccc23)cn1`, the CC50 with FaDu was above 10000 nM.

With `COc1ccc2c(C(=O)C(=O)Nc3ccc(OC)nc3)cn(C(C)C)c2c1`, the CC50 with FaDu is above 10000 nM.

`COc1ccc(NC(=O)C(=O)c2cn(CCOC(C)C)c3ccccc23)cn1`: the half-life at 1 µM in data set [5] was 23 min. For the same compound, in the data set with FaDu, the CC50 was 211 nM.

Regarding `COc1ccc2c(c1)c(C(=O)C(=O)Nc1ccc(OC)nc1)cn2C(C)C`, the CC50 in the data set with FaDu was above 10000 nM.
